Assay results published in PMC6990463 (Cellular physiology and biochemistry : international …, 2019).
Peptide text beside a SMILES is read from it. * marks the point of attachment. Cbz = O=C(OCc1ccccc1)*; CH2F = FC*

What was measured:
cleaved lamin A/C = experiment: Western blotting for Lamin A/C in WM266–4 cells; format: cell-based, human; conditions: LY294002 10 μM, 2155–14 100 μM
Method in brief: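 WM266–4 cells (1 × 10^6, E-MEM + 10% FBS, 6 cm plates) pre-treated after 24 h with caspase inhibitors for 3 h or autophagy inhibitors (LY294002 10 μM, hydroxychloroquine) for 1 h. Test compound given at various doses and times, with or without inhibitors; controls staurosporine 1 μM, rapamycin 10 μM + chloroquine 5 μM. Lysates blotted with polyclonal lamin A/C antibody (1:1000).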

LC3-II = experiment: Western blotting for LC3 in WM266–4 cells; format: cell-based, human
Method in brief: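 1 × 10^6 cells seeded (WM266–4 in E-MEM, M14 in RPMI-1640; + 10% FBS) in 6 cm plates. Test compound at various doses and times; controls rapamycin 10 μM + chloroquine 5 μM, staurosporine 1 μM. Lysates blotted with polyclonal LC3 A/B antibody (1:1000); bands normalised to β-actin, as fold of untreated; n=3.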

WM266–4 = experiment: Cell viability assay; format: cell-based, human; conditions: for WM266–4 viability, inhibitor alone: 50 μM inhibitor, 72 h
sXBP1 = experiment: ER stress assay; format: cell-based, human; conditions: 60 μM STF-83010 pre-treatment 3 h
Method in brief: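 WM266–4 cells (0.2 × 10^6, E-MEM + 10% FBS, 24-well) pre-treated 24 h after seeding with 60 μM STF-83010 or vehicle for 3 h. RNA extracted with TRI reagent; amplified products run on 2% agarose with GelGreen and quantified. sXBP-1 expressed as % of total XBP-1 (sXBP-1 + XBP-1).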

metastatic melanoma = conditions: BRAF-mutant metastatic melanoma; cited from earlier work
PC-3 cells = conditions: read-out: IC50, apoptotic cell death of PC-3 cells; cited from earlier work
WM266–4 cells = experiment: Annexin V flow cytometry assay; format: cell-based, human; conditions: 4 h, staurosporine 1 μM
Method in brief: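 WM266–4 cells (1,000,000/flask, EMEM + 10% FBS + 1% pen/strep) adhered overnight. 24 h after plating, optional 2 h pre-treatment with Z-VAD-FMK 10 μM. Test compound 100 μM or staurosporine 1 μM (control) for 4, 24 and 48 h. Adherent plus floating cells pooled, Annexin V-FITC stained, and viable, necrotic, early and late apoptotic cells counted by flow cytometry.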

SKMEL2 = experiment: Cell viability assay; format: cell-based; conditions: Homo sapiens, SK-MEL-2, 72 h, read-out: IC50, viability SKMEL2 (M)
Method in brief: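 Cells plated in 384-well format. Test compound as a 10-point 1:3 dilution series prepared from 300 μM; dabrafenib as assay control. Incubated 72 h at 37 °C, 5% CO2. CellTiter-Glo added for 15 min at room temperature; luminescence read. Viability normalised to media-only (0%) and DMSO-treated cells (100%). S/B, CV and Z′ computed per plate.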

SKMEL28 = conditions: read-out: IC50, viability SKMEL28; V600E BRAF/R24C CDK4 primary; cited from earlier work
WM115 = experiment: Cell viability assay; format: cell-based; conditions: Homo sapiens, WM-115, 72 h, read-out: IC50, viability WM115 (F)
M14 = experiment: Cell viability assay; format: cell-based; conditions: Homo sapiens, M14, 72 h, read-out: IC50, viability M14 (M)

Compound: O=c1cc(N2CCOCC2)oc2c(-c3ccccc3)cccc12 [LY294002]
- effect of pre-treatment on cleaved lamin A/C levels in cells treated with 2155–14 (cleaved lamin A/C): no effect
- LC3-II levels, fold of untreated control (LC3-II; LY294002 10 μM alone): 20 fold
- LC3-II levels, fold of untreated control (LC3-II; combination of LY294002 10 μM and 2155–14 100 μM): ~ 40 fold

Compound: CC(C)[C@H](NC(=O)OCc1ccccc1)C(=O)N[C@H](C=O)Cc1ccccc1 [MDL-28170] (Cbz-Val-Phe-aldehyde)
- WM266–4 viability 24 h after addition of 2155–14, inhibitor pre-incubation (WM266–4; caspase inhibitors 10 μM, calpain inhibitors 25 μM, 2155–14 100 μM): further decreased cell viability

Compound: O=S(=O)(N=Cc1c(O)ccc2ccccc12)c1cccs1 [STF-83010]
- effect on sXBP1 formation by 2155–14 (sXBP1): inhibited

Compound: CC(C)(C)c1nc(-c2cccc(NS(=O)(=O)c3c(F)cccc3F)c2F)c(-c2ccnc(N)n2)s1 [dabrafenib]
- median progression-free survival (PFS) (metastatic melanoma): 6.9 months

Compound: O=c1c(O)c(-c2ccc(O)c(O)c2)oc2cc(O)cc(O)c12 [quercetin]
- IC50 (PC-3 cells): 100 µM

Compound: CN[C@@H]1C[C@H]2O[C@@](C)([C@@H]1OC)n1c3ccccc3c3c4c(c5c6ccccc6n2c5c31)C(=O)NC4 [staurosporine]
- apoptosis detection (WM266–4 cells): apoptosis was detected

Compound: CCCS(=O)(=O)Nc1ccc(F)c(C(=O)c2c[nH]c3ncc(-c4ccc(Cl)cc4)cc23)c1F [vemurafenib]
- median progression-free survival (PFS) (metastatic melanoma): 6.9 months
- IC50 (SKMEL2): 1.4e-06 ± 7e-07 M
- IC50 (WM266–4; Homo sapiens, WM 266-4, 72 h, read-out: IC50, viability WM266–4 (F)): 3 ± 0.4 µM
- IC50 (SKMEL28): 4.6 µM
- IC50 (WM115): 5 ± 0.9 µM
- IC50 (M14): 1e-06 ± 2e-07 M

Compound: Cbz-Val-Ala-Asp-CH2F
- WM266–4 viability, inhibitor alone (WM266–4): completely inhibited cell viability

Compound: Z-IETD-FMK: selective caspase 8 inhibitor
- WM266–4 viability, inhibitor alone (WM266–4): completely inhibited cell viability
- WM266–4 cells viable, 2155–14 in combination with inhibitor (WM266–4; 48 h, 2155–14 100 μM, caspase inhibitors 10 μM, calpain inhibitor 25 μM): 25%
